Data on 5 molecules can be found in ChEMBL document CHEMBL1155297, “Synthesis, antimicrobial and antioxidant activities of substituted pyrazoles, isoxazoles, pyrimidine and thioxopyrimidine derivatives” (2009).

In brackets after ≈: the same amount, converted by molar mass.

Common to all, as to assay type: functional
Experiment [1] relates to Staphylococcus aureus. The experiment can be described thus: Antibacterial activity against Staphylococcus aureus NCIM 5021 at 100 ug/disk after 24 hrs by agar disk diffusion method. The settings on record: NCIM 5021, 24 h, read-out: IZ. Summed up: (§1)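 Agar disc diffusion on nutrient agar plates pre-inoculated with each bacterium. Sterile 6 mm filter-paper discs were moistened with compound in DMSO at the stated per-disc amount. Plates were incubated at 37 °C, and the growth-inhibition zone diameter was read after 24 h. Each determination was run in triplicate, and the mean of three independent readings is reported.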
In general terms: A growth-free zone around the sample is the usual read-out of agar diffusion tests.

The test system of experiment [2] is Staphylococcus aureus. The experiment can be described thus: Antibacterial activity against Staphylococcus aureus NCIM 5021 at 200 ug/disk after 24 hrs by agar disk diffusion method. The settings on record: NCIM 5021, 24 h, read-out: IZ. The method in brief: as §1
In experiment [3] the test system is Bacillus subtilis. The experiment can be described thus: Antibacterial activity against Bacillus subtilis NCIM 2063 at 100 ug/disk after 24 hrs by agar disk diffusion method. The settings on record: NCIM 2063, 24 h, read-out: IZ. Summed up:
as §1

In experiment [4] the test system is Bacillus subtilis. The experiment can be described thus: Antibacterial activity against Bacillus subtilis NCIM 2063 at 200 ug/disk after 24 hrs by agar disk diffusion method. The settings on record: NCIM 2063, 24 h, read-out: IZ. Summed up:
as §1

The subject of experiment [5] is Klebsiella pneumoniae. The experiment can be described thus: Antibacterial activity against Klebsiella pneumoniae NCIM 2957 at 100 ug/disk after 24 hrs by agar disk diffusion method. As to conditions: NCIM 2957, 24 h, read-out: IZ. The method in brief:
as §1

Experiment [6] deals with Klebsiella pneumoniae. As to the kind of experiment: Antibacterial activity against Klebsiella pneumoniae NCIM 2957 at 200 ug/disk after 24 hrs by agar disk diffusion method. As to conditions: NCIM 2957, 24 h, read-out: IZ. Summed up: as §1
The subject of experiment [7] is Proteus vulgaris. The experiment can be described thus: Antibacterial activity against Proteus vulgaris NCIM 2027 at 100 ug/disk after 24 hrs by agar disk diffusion method. The settings on record: NCIM 2027, 24 h, read-out: IZ. Summed up:
as §1

Experiment [8] deals with Proteus vulgaris. The experiment can be described thus: Antibacterial activity against Proteus vulgaris NCIM 2027 at 200 ug/disk after 24 hrs by agar disk diffusion method. As to conditions: NCIM 2027, 24 h, read-out: IZ. Summed up:
as §1

The subject of experiment [9] is Fusarium solani. The experiment can be described thus: Antifungal activity against Fusarium solani NCIM 1330 at 100 ug/disk after 48 hrs by agar disk diffusion method. The settings on record: NCIM 1330, 48 h, read-out: IZ. Summed up: (§2)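 Fungal disc diffusion on nutrient agar plates pre-inoculated with each fungus. 6 mm sterile paper discs carried the compound in DMSO at the stated amount per disc. Plates were held at 37 °C, and inhibition-zone diameter was measured after 48 h. Values are the mean of three independent triplicate readings.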

Experiment [10] has as its system Fusarium solani. As to the kind of experiment: Antifungal activity against Fusarium solani NCIM 1330 at 200 ug/disk after 48 hrs by agar disk diffusion method. The settings on record: NCIM 1330, 48 h, read-out: IZ. The method in brief:
as §2

In experiment [11] the test system is Curvularia lunata. As to the kind of experiment: Antifungal activity against Curvularia lunata NCIM 716 at 100 ug/disk after 48 hrs by agar disk diffusion method. As to conditions: NCIM 716, 48 h, read-out: IZ. The method in brief: as §2
The test system of experiment [12] is Curvularia lunata. As to the kind of experiment: Antifungal activity against Curvularia lunata NCIM 716 at 200 ug/disk after 48 hrs by agar disk diffusion method. The settings on record: NCIM 716, 48 h, read-out: IZ. Summed up:
as §2

Experiment [13] concerns Aspergillus niger. The experiment can be described thus: Antifungal activity against Aspergillus niger NCIM 596 at 100 ug/disk after 48 hrs by agar disk diffusion method. As to conditions: NCIM 596, 48 h, read-out: IZ. Summed up:
as §2

Experiment [14] deals with Aspergillus niger. As to the kind of experiment: Antifungal activity against Aspergillus niger NCIM 596 at 200 ug/disk after 48 hrs by agar disk diffusion method. The settings on record: NCIM 596, 48 h, read-out: IZ. Summed up:
as §2

Experiment [15] concerns Staphylococcus aureus. The experiment can be described thus: Antibacterial activity against Staphylococcus aureus NCIM 5021 after 24 hrs by microdilution susceptibility method. The settings on record: NCIM 5021, 24 h. Summed up: (§3)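 MIC by microdilution susceptibility; compounds in DMSO, bacterial suspensions inoculated into wells. Incubation was at 36 °C for 24 h. MIC is the lowest compound concentration showing no turbidity. Chloramphenicol served as reference antibacterial.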
A general note: Dilution methods test growth across graded concentrations, often in twofold steps.

The subject of experiment [16] is Bacillus subtilis. As to the kind of experiment: Antibacterial activity against Bacillus subtilis NCIM 2063 after 24 hrs by microdilution susceptibility method. The settings on record: NCIM 2063, 24 h. Summed up:
as §3

The subject of experiment [17] is Klebsiella pneumoniae. The experiment can be described thus: Antibacterial activity against Klebsiella pneumoniae NCIM 2957 after 24 hrs by microdilution susceptibility method. The settings on record: NCIM 2957, 24 h. The method in brief: as §3
For experiment [18], the system named is Proteus vulgaris. The experiment can be described thus: Antibacterial activity against Proteus vulgaris NCIM 2027 after 24 hrs by microdilution susceptibility method. As to conditions: NCIM 2027, 24 h. The method in brief: as §3
Experiment [19] has as its system Fusarium solani. As to the kind of experiment: Antifungal activity against Fusarium solani NCIM 1330 after 48 hrs by microdilution susceptibility method. The settings on record: NCIM 1330, 48 h. Summed up:
(§4)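 Broth microdilution MIC; fungal suspensions were inoculated into wells containing compound dissolved in DMSO. Incubation was at 36 °C for 48 h. MIC was recorded as the lowest concentration with no turbidity. Ketoconazole was the reference antifungal.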

Experiment [20] concerns Curvularia lunata. As to the kind of experiment: Antifungal activity against Curvularia lunata NCIM 716 after 48 hrs by microdilution susceptibility method. The settings on record: NCIM 716, 48 h. The method in brief:
as §4

In experiment [21] the test system is Aspergillus niger. As to the kind of experiment: Antifungal activity against Aspergillus niger NCIM 596 after 48 hrs by microdilution susceptibility method. The settings on record: NCIM 596, 48 h. The method in brief:
as §4

For experiment [22], the system named is Radical scavenging activity. The experiment can be described thus: Antioxidant activity assessed as DPPH free radical scavenging activity at 100 uM after 20 mins. Summed up:
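DPPH scavenging: compound solutions were added to DPPH in dioxane/ethanol and kept at ambient temperature for 20 min. Absorbance was read at 517 nm. The test–control difference was expressed as percent DPPH radical scavenging.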

The nature of experiment [23]: Antioxidant activity assessed as nitric oxide production at 100 uM after 120 mins by Griess reagent method. Summed up: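 Nitric oxide assay with Griess read-out. At intervals, 0.5 ml of incubation solution was mixed with 0.5 ml Griess reagent (1% sulfanilamide, 0.1% N-naphthylethylenediamine dihydrochloride, 2% o-phosphoric acid in water). The control received an equal amount of solvent and was handled identically.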
In general terms: Nitrite, measured by Griess reagent, commonly stands in for NO production.

Consider `N=C1ON=C(N)C1C(CC(=O)c1ccc(Cl)cc1)C(=O)c1ccc(Cl)cc1` (stereo unspecified), for which the zone of inhibition at 100 µg/disc in [1] stood at 29 mm; in [3], 28 mm; in [5], 25 mm; in experiment [7] it was 25 mm; in [9] it was 33 mm; in experiment [11], 32 mm. In addition, the zone of inhibition at 100 µg/disc in experiment [13] was 26 mm. Moreover, the zone of inhibition at 200 µg/disc in [2] was 32 mm; in experiment [4], 30 mm; in experiment [6], 27 mm; in experiment [8], 26 mm; in [10], 35 mm; in experiment [12] it was 34 mm. The zone of inhibition at 200 µg/disc in experiment [14] was determined as 28 mm. Moreover, the MIC in experiment [15] amounted to 50 µg/mL (≈ 124 µM); in experiment [16], 50 µg/mL (≈ 124 µM); in [17] it was 100 µg/mL (≈ 247 µM); in experiment [18] it was 200 µg/mL (≈ 495 µM); in experiment [19] it was 100 µg/mL (≈ 247 µM); in [20] it was 100 µg/mL (≈ 247 µM). This molecule had an MIC in experiment [21] of 100 µg/mL (≈ 247 µM). In addition, the values for the inhibition in experiment [22] and in [23] were 89.6% and 90.3%, respectively.
Regarding `N=C1ON=C(N)C1C(CS(=O)(=O)c1ccc(Cl)cc1)S(=O)(=O)c1ccc(Cl)cc1` (stereo unspecified), the zone of inhibition at 100 µg/disc turned out to be 32 mm in experiment [1]; 31 mm in [3]; 26 mm in experiment [5]; 28 mm in [7]; 33 mm in experiment [9]; 31 mm in [11]. Also, the zone of inhibition at 100 µg/disc in experiment [13] came to 29 mm. For the same molecule, the zone of inhibition at 200 µg/disc in experiment [2] was determined as 33 mm; in experiment [4], 34 mm; in experiment [6], 29 mm; in [8], 30 mm; in experiment [10], 35 mm; in experiment [12], 33 mm. Also, the zone of inhibition at 200 µg/disc in experiment [14] is 32 mm. The MIC stood at 50 µg/mL (≈ 105 µM) in experiment [15]; 50 µg/mL (≈ 105 µM) in experiment [16]; 100 µg/mL (≈ 210 µM) in experiment [17]; 100 µg/mL (≈ 210 µM) in [18]; 100 µg/mL (≈ 210 µM) in experiment [19]; 50 µg/mL (≈ 105 µM) in experiment [20]. For the same molecule, the MIC in experiment [21] stood at 50 µg/mL (≈ 105 µM). Besides, the figures for the inhibition in experiment [22] and in experiment [23] were 94.5% and 95.4%, respectively.
For the molecule `NC1=NN=C(N)C1C(CC(=O)c1ccc(Cl)cc1)C(=O)c1ccc(Cl)cc1` (stereo unspecified), the zone of inhibition at 100 µg/disc in experiment [1] came to 31 mm; in [3] it was 28 mm; in experiment [5], 28 mm; in experiment [7] it was 25 mm; in experiment [9] it was 33 mm; in experiment [11], 34 mm. Moreover, the zone of inhibition at 100 µg/disc in experiment [13] stood at 32 mm. In addition, the zone of inhibition at 200 µg/disc in experiment [2] was determined as 33 mm; in experiment [4], 32 mm; in experiment [6], 30 mm; in experiment [8], 28 mm; in [10], 37 mm; in [12], 36 mm. The zone of inhibition at 200 µg/disc in [14] turned out to be 33 mm. In addition, the MIC in [15] came to 100 µg/mL (≈ 248 µM); in experiment [16], 100 µg/mL (≈ 248 µM); in [17], 100 µg/mL (≈ 248 µM); in [18], 100 µg/mL (≈ 248 µM); in experiment [19] it was 200 µg/mL (≈ 496 µM); in [20] it was 200 µg/mL (≈ 496 µM). In experiment [21], this molecule gave an MIC of 200 µg/mL (≈ 496 µM). Also, the inhibition in [22] stood at 91.7%; in experiment [23] it was 90.7%.
Turning to `CC(=O)N1CCN(c2ccc(OCC3COC(Cn4ccnc4)(c4ccc(Cl)cc4Cl)O3)cc2)CC1` (stereo unspecified) [KETOCONAZOLE], the zone of inhibition at 100 µg/disc came to 38 mm in experiment [9], 41 mm in [11] and 36 mm in experiment [13]. In addition, the zone of inhibition at 200 µg/disc in [10] stood at 42 mm; in [12], 44 mm; in [14], 39 mm. The minimum inhibitory concentration (MIC) stood at 12.5 µg/mL (≈ 23.5 µM) in experiment [19], 6.25 µg/mL (≈ 11.8 µM) in experiment [20] and 6.25 µg/mL (≈ 11.8 µM) in experiment [21].
For the molecule `NC1=NN=C(N)C1C(CS(=O)(=O)c1ccc(Cl)cc1)S(=O)(=O)c1ccc(Cl)cc1` (stereo unspecified), the zone of inhibition at 100 µg/disc in [1] is 34 mm; in experiment [3] it was 35 mm; in experiment [5], 30 mm; in experiment [7], 31 mm; in experiment [9], 35 mm; in experiment [11], 34 mm. Besides, the zone of inhibition at 100 µg/disc in [13] is 32 mm. Further, the zone of inhibition at 200 µg/disc in experiment [2] is 36 mm; in experiment [4] it was 37 mm; in [6], 32 mm; in experiment [8], 33 mm; in experiment [10], 39 mm; in experiment [12], 38 mm. In experiment [14], the zone of inhibition at 200 µg/disc stood at 35 mm. The MIC in [15] worked out at 25 µg/mL (≈ 52.6 µM); in experiment [16], 25 µg/mL (≈ 52.6 µM); in experiment [17] it was 50 µg/mL (≈ 105 µM); in experiment [18], 50 µg/mL (≈ 105 µM); in experiment [19], 200 µg/mL (≈ 421 µM); in experiment [20], 100 µg/mL (≈ 210 µM). In addition, it took 100 µg/mL (≈ 210 µM) to inhibit growth in experiment [21] (MIC). For the same molecule, the inhibition in [22] and in experiment [23] was 92.4% throughout.

By MIC is commonly meant the least concentration at which growth counts as inhibited. Low values mean greater potency, high ones weaker potency. What is called inhibition is the relative decrease from the control value, in per cent.
